Measured values from ChEMBL document CHEMBL4196166 (J Med Chem, 2018).
Activity calls are given as the source filed them.

Legend:
[1] = biological target: Complement C1s subcomponent (Homo sapiens) (UniProt P09871); assay: Inhibition of C1S (unknown origin) at 10 nM to 33.3 uM after 30 mins by gel-based ABPP assay
Plasminogen = Plasminogen (Homo sapiens, UniProt P00747); assay: Inhibition of plasmin (unknown origin) at 10 nM to 33.3 uM after 30 mins by gel-based ABPP assay
[2] = biological target: Lysosomal Pro-X carboxypeptidase (Homo sapiens) (UniProt P42785); assay: Inhibition of prolylcarboxypeptidase (unknown origin) at 10 nM to 33.3 uM after 30 mins by gel-based ABPP assay
[3] = biological target: Transmembrane protease serine 11D (Homo sapiens) (UniProt O60235); assay: Inhibition of transmembrane protease serine 11D (unknown origin) at 10 nM to 33.3 uM after 30 mins by gel-based ABPP assay
Homo sapiens [4] = assay: Antimetastatic activity against human PSC xenografted in BALB/c nu/nu mouse co-implanted with human AsPC1 cells assessed as reduction in metastasis lesions in liver at 10 mg/kg/day, ip measured after 28 days post first dose by haematoxylin and eosin staining-based microscopic analysis; assay type: functional, organism-based
Method in brief: (§1)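 Female athymic BALB/c nu/nu mice, 6–8 weeks old. 1×10^6 AsPC-1 and 1×10^6 human pancreatic stellate cells in 50 µL PBS injected into the pancreatic tail. Treatment randomized on day 7 (n = 4/group) for 4 weeks: 10 mg/kg/day ip in 50 mM sodium acetate pH 5.5/10% DMSO/1% Kolliphor HS-15, or gemcitabine 75 mg/kg by oral gavage twice weekly, or vehicle. At kill, liver scored for visible macrometastases, fixed in formalin, and 4 µm sections stained with H&E. Chi-square test.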

ASPC1 = assay: Antimetastatic activity against human AsPC1 cells xenografted in BALB/c nu/nu mouse co-implanted with human PSC assessed as reduction in metastasis lesions in liver at 10 mg/kg/day, ip measured after 28 days post first dose by haematoxylin and eosin staining-based microscopic analysis; assay type: functional, organism-based; method in brief: as §1
Homo sapiens [5] = assay: Antitumor activity against human AsPC1 cells xenografted in BALB/c nu/nu mouse co-implanted with human PSC assessed as reduction in tumor volume at 10 mg/kg/day, ip measured after 28 days post first dose; assay type: functional, organism-based
Method in brief: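 Orthotopic AsPC-1 plus human stellate cell co-implant (1×10^6 each) in the pancreatic tail of female nude BALB/c nu/nu mice. From day 7, dosed for 4 weeks (n = 4/group) with 10 mg/kg/day ip in acetate pH 5.5/DMSO/Kolliphor vehicle, or gemcitabine 75 mg/kg gavage twice weekly. Tumors resected at 4 weeks after first injection and measured with calipers by two observers. Volume = 1/2(length×breadth×width). Mean ± SEM.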

[6] = biological target: Adenosine receptor A2a (Homo sapiens) (UniProt P29274); assay: Displacement of [3H]ZM241385 from human wild type adenosine A2A receptor at 10 uM
Method in brief: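 Compounds tested at 10 µM for displacement of 2.5 nM [3H]ZM241385 from human wild-type A2A receptor. Total binding taken without inhibitor. Nonspecific binding defined with 100 µM NECA. At least three independent experiments, each in duplicate. Mean ± SEM.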

Transmembrane protease serine 11D (Homo sapiens), sequence (O60235 1-186 limits assumed): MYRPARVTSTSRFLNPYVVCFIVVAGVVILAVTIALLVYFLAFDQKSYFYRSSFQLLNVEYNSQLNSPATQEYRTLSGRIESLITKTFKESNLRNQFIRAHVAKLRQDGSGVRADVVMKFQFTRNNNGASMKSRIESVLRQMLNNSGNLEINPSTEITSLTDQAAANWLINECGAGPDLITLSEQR
Transmembrane protease serine 11D (Homo sapiens), sequence (O60235 187-418 limits assumed): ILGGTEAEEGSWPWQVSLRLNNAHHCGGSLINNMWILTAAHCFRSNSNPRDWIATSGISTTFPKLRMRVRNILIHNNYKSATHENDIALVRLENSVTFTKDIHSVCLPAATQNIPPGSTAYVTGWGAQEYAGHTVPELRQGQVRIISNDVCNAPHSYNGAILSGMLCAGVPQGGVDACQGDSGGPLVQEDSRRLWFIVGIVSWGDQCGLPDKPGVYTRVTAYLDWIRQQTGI
Complement C1s subcomponent (Homo sapiens), sequence (P09871 16-437 limits assumed): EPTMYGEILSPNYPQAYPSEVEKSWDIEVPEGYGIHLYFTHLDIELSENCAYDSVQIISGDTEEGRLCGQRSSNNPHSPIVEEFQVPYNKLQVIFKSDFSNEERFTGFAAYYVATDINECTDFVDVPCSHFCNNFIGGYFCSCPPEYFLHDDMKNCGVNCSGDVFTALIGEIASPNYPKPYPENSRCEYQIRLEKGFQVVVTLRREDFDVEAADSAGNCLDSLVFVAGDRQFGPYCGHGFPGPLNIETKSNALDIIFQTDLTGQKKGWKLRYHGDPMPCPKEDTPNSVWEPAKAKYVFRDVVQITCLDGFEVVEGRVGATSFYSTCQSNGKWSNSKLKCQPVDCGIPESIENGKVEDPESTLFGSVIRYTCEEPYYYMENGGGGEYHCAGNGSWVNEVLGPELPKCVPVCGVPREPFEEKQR
Complement C1s subcomponent (Homo sapiens), sequence (P09871 438-688 limits assumed): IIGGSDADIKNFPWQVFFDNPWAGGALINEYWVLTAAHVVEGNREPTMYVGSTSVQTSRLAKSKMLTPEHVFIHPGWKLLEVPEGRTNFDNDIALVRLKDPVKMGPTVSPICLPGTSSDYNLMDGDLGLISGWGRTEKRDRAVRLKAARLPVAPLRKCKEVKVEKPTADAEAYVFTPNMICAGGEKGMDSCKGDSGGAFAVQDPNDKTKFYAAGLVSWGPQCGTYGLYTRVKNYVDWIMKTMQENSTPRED
Lysosomal Pro-X carboxypeptidase (Homo sapiens), sequence (P42785 whole entry): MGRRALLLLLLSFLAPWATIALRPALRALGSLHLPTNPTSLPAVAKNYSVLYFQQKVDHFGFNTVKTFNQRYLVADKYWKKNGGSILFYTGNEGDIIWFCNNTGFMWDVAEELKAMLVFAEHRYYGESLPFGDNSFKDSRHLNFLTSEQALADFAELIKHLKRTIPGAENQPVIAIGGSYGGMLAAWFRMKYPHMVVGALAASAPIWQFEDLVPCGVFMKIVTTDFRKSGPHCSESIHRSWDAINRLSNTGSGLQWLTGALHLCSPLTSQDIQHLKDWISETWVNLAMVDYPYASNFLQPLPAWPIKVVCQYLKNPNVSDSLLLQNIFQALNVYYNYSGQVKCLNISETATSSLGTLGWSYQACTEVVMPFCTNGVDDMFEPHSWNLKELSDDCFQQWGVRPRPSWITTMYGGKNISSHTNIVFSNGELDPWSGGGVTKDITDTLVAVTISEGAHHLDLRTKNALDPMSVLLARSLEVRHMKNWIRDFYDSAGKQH
Plasminogen, sequence (P00747 97-580 limits assumed): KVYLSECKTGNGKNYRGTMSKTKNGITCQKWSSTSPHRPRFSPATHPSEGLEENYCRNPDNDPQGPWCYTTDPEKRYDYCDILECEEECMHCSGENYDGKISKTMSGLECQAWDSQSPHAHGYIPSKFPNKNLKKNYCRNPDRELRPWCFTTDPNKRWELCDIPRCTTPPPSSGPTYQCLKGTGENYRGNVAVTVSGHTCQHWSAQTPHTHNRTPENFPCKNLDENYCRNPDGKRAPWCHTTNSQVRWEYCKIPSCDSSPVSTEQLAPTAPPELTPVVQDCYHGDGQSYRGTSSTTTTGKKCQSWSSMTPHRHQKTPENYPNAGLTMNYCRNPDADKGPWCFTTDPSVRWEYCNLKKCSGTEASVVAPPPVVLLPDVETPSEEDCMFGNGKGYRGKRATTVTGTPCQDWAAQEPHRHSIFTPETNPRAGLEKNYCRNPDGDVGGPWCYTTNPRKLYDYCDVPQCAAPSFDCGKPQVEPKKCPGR
Plasminogen, sequence (P00747 581-810 limits assumed): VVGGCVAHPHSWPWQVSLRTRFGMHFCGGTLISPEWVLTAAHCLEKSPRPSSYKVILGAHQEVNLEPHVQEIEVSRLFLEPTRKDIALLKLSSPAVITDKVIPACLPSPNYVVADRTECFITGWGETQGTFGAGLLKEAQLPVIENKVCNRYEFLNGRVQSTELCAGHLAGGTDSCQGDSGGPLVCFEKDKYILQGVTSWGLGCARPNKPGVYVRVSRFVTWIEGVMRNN
Adenosine receptor A2a (Homo sapiens), sequence (P29274 whole entry): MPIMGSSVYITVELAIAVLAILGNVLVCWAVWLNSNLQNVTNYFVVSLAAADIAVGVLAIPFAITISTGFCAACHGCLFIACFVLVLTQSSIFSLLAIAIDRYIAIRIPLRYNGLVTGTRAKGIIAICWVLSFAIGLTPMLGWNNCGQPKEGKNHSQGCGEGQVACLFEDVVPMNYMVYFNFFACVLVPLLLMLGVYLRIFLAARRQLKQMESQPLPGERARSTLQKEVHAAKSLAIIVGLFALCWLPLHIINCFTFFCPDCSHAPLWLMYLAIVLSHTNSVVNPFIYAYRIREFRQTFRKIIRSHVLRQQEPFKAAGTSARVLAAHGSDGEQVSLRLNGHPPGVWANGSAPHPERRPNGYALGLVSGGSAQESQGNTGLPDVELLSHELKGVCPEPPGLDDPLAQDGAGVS

COc1ncc(-c2nc(C(=O)NC(=N)N)c(N)nc2N2CCCCCC2)cn1
active: inhibition [1] | inhibition (Plasminogen) | inhibition [2] | inhibition [3] | Activity (Homo sapiens [4]) | Activity (ASPC1) | Activity (Homo sapiens [5])

N=C(N)NC(=O)c1nc(-c2cc3ccccc3o2)c(N2CCCCCC2)nc1N
active: Activity (Homo sapiens [5])

N=C(N)NC(=O)c1nc(Cl)c(N2CCCCCC2)nc1N [N,N-HEXAMETHYLENEAMILORIDE]
active: inhibition [6]
